Experimental data reported in ChEMBL document CHEMBL4689842, “EUbOPEN Chemogenomics Library wave 1” (2021).

System: Fibroblast
Assay: Multiplex assay against human fibroblast
Format: toxicity, cell-based
Method in brief: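 Live cells were stained at seeding with Hoechst33342, BioTracker Green Microtubule Cytoskeleton Dye, MitoTracker Red and Annexin V Alexa Fluor 680. Following compound addition, they were imaged on a CQ1 microscope at 37°C and 5% CO2 and gated by CellPathfinder machine learning into Hoechst high-intensity objects or normal cells, with normal cells split into healthy, pyknosed or fragmented nuclei and pyknosed cells into mitotic or apoptotic. Tubulin, mitochondrial-mass and membrane-permeability phenotypes are per cents of healthy-nucleus cells.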

[1] = 12 h, 1 µM, compound concentration 1 uM, replicate 1
[2] = 12 h, 1 µM, compound concentration 1 uM, replicate 2
[3] = 12 h, 10 µM, compound concentration 10 uM, replicate 1
[4] = 12 h, 10 µM, compound concentration 10 uM, replicate 2
[5] = 24 h, 1 µM, compound concentration 1 uM, replicate 1
[6] = 24 h, 1 µM, compound concentration 1 uM, replicate 2
[7] = 24 h, 10 µM, compound concentration 10 uM, replicate 1
[8] = 24 h, 10 µM, compound concentration 10 uM, replicate 2

## Cl.Cl.NC1(c2ccc(-c3nc4ccn5c(=O)[nH]nc5c4cc3-c3ccccc3)cc2)CCC1
[1]
  Population Apoptotic (%): 71%
  Population Fragmented Nuclei (%): 35%
  Population Healthy Nuclei (%): 48%
  Population Hoechst High Intensity Objects (%): 42%
  Population Membrane Permeable-Phenotype (%): 4%
  Population Mitotic Cells (%): 28%
  Population Normal (%): 57%
  Population Pyknosed Nuclei (%): 15%
  Population Tubulin-Different-Phenotype (%): 6%
  Total Cell Count: 437
[2]
  Population Apoptotic (%): 87%
  Population Fragmented Nuclei (%): 55%
  Population Healthy Nuclei (%): 35%
  Population Hoechst High Intensity Objects (%): 45%
  Population Membrane Permeable-Phenotype (%): 19%
  Population Mitochondria Different-Phenotype (%): 0%
  Population Mitotic Cells (%): 12%
  Population Normal (%): 54%
  Population Pyknosed Nuclei (%): 9%
  Population Tubulin-Different-Phenotype (%): 16%
  Total Cell Count: 161
[3]
  Population Apoptotic (%): 37%
  Population Fragmented Nuclei (%): 19%
  Population Healthy Nuclei (%): 38%
  Population Hoechst High Intensity Objects (%): 49%
  Population Membrane Permeable-Phenotype (%): 7%
  Population Mitochondria Different-Phenotype (%): 4%
  Population Mitotic Cells (%): 62%
  Population Normal (%): 50%
  Population Pyknosed Nuclei (%): 41%
  Population Tubulin-Different-Phenotype (%): 42%
  Total Cell Count: 610
[4]
  Population Apoptotic (%): 80%
  Population Fragmented Nuclei (%): 71%
  Population Healthy Nuclei (%): 14%
  Population Hoechst High Intensity Objects (%): 69%
  Population Membrane Permeable-Phenotype (%): 0%
  Population Mitochondria Different-Phenotype (%): 40%
  Population Mitotic Cells (%): 20%
  Population Normal (%): 30%
  Population Pyknosed Nuclei (%): 14%
  Population Tubulin-Different-Phenotype (%): 20%
  Total Cell Count: 114
[5]
  Population Apoptotic (%): 45%
  Population Fragmented Nuclei (%): 33%
  Population Healthy Nuclei (%): 51%
  Population Hoechst High Intensity Objects (%): 49%
  Population Membrane Permeable-Phenotype (%): 1%
  Population Mitochondria Different-Phenotype (%): 1%
  Population Mitotic Cells (%): 54%
  Population Normal (%): 50%
  Population Pyknosed Nuclei (%): 15%
  Population Tubulin-Different-Phenotype (%): 9%
  Total Cell Count: 428
[6]
  Population Apoptotic (%): 57%
  Population Fragmented Nuclei (%): 57%
  Population Healthy Nuclei (%): 32%
  Population Hoechst High Intensity Objects (%): 51%
  Population Membrane Permeable-Phenotype (%): 8%
  Population Mitochondria Different-Phenotype (%): 0%
  Population Mitotic Cells (%): 42%
  Population Normal (%): 48%
  Population Pyknosed Nuclei (%): 9%
  Population Tubulin-Different-Phenotype (%): 16%
  Total Cell Count: 157
[7]
  Population Apoptotic (%): 24%
  Population Fragmented Nuclei (%): 17%
  Population Healthy Nuclei (%): 38%
  Population Hoechst High Intensity Objects (%): 53%
  Population Membrane Permeable-Phenotype (%): 5%
  Population Mitochondria Different-Phenotype (%): 10%
  Population Mitotic Cells (%): 75%
  Population Normal (%): 46%
  Population Pyknosed Nuclei (%): 44%
  Population Tubulin-Different-Phenotype (%): 42%
  Total Cell Count: 622
[8]
  Population Apoptotic (%): 83%
  Population Fragmented Nuclei (%): 70%
  Population Healthy Nuclei (%): 14%
  Population Hoechst High Intensity Objects (%): 57%
  Population Membrane Permeable-Phenotype (%): 50%
  Population Mitochondria Different-Phenotype (%): 33%
  Population Mitotic Cells (%): 16%
  Population Normal (%): 42%
  Population Pyknosed Nuclei (%): 14%
  Population Tubulin-Different-Phenotype (%): 16%
  Total Cell Count: 97
